CHOP inhibitor = CHOP inhibition in unfolded protein response; inhibition, % at 10 µM; actives 3.8% (n = 220,000); CHO-K1 CHOP-promoter luciferase, tunicamycin-induced, 15-18 h;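 active means compounds that reduced the stress-induced luciferase reporter signal by more than about 70% of percent inhibition, limit read from the data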
CHOP UPR activ = activators of apoptotic arm of unfolded protein response (CHOP); CHO-CHOP luciferase reporter, UPR activation, luminescence; percent of tunicamycin response over DMSO baseline; actives 0.34% (n = 330,000); AID 449763; activation, % at 10 µM;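 active means at 10 µM dose, activation of 40% or more, normalized to positive control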
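System: CHO-CHOP luciferase reporter cell line; amount: 500 cells/well; buffer or medium: F12 medium containing 10% fetal bovine serum; incubation: 6 h compound exposure at 37 °C after overnight seeding; measured by: luciferase luminescence after 10 min with Steady-Glo reagent; evaluation: % reporter activation, DMSO baseline versus tunicamycin full activation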
MPTP block = permeability transition pore inhibition. isolated mouse mitochondria, Ca2+ swelling absorbance, 30 min. inhibition, % at 10 µM. actives 1.4% (n = 360,000);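 active means inhibition of 50% or more, scaled per plate between neutral and stimulator controls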
aDG glyco up = alpha-DG glycosylation activation; actives 0.22% (n = 360,000); Pro5-aDG cells, alpha-DG glycosylation AlphaScreen (IIH6); 0% Pro5, 100% B10-LARGE cell signal; activation, % at 10 µM;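 active means activation of at least 8% versus controls, or a plate z-score of at least 8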;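 further: Pro5 are CHO cells carrying HIG-tagged alpha-DG that lacks glycosylation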
UPR XBP1 act = activators of adaptive arm of unfolded protein response (XBP1). CHO-XBP1 luciferase reporter, IRE1-XBP1 UPR activation, luminescence; percent of tunicamycin response, DMSO as zero. activation, % at 20 µM. actives 0.33% (n = 330,000);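 active means versus positive control, 20 µM dose yields 30% or more activation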
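Material: CHO-XBP1 cells stably carrying IRE1-XBP1-driven luciferase reporter | Medium: F12 with 10% serum | Compound dosing: 20 µM single concentration, DMSO 1% | Incubation: Overnight seeding at 37 °C, 6 h compound treatment at 37 °C | Detection: Steady-Glo luminescence read | Read-out basis: % activation of reporter signal versus tunicamycin and DMSO controls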
GRIN3A LBD mod = modulates the human NR3A ligand-binding domain; Tm shift relative to glycine control, % at 25 µM; actives 2.5% (n = 340,000); NR3A LBD differential scanning fluorimetry, Tm shift; 0% = protein alone, 100% = glycine-bound protein;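 active means melting temperature shift of at least 10% of the positive control shift, at one fixed dose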
MPTP counter = mitochondrial membrane potential, counter-screen. shares compounds with MPTP block. isolated mitochondria, Rhodamine 123 fluorescence. inhibition, % at 10 µM. actives 78% (n = 5,000); in the data active means inhibition above about 22%
MPTP abs DR = MPTP inhibition, dose response swelling confirmation. actives 58% (n = 780). shares compounds with MPTP block. isolated mitochondria swelling, absorbance. IC50, µM; in the data active means IC50 below about 20 µM
MPTP cs DR = active in counter-screen for permeability transition pore inhibitors. shares compounds with MPTP block. isolated mitochondria counterscreen, fluorescence read-out. IC50, µM. actives 49% (n = 780). AID 651564; in the data active means IC50 below about 80 µM
Of the large screens only hits and unclear results are named; the others gave an inactive call (follow-up assays come after a bar, where shown). In the library only some 5.6% were active in any assay of this set; here they are far more common.

CC1CCCN(c2nc(-c3cccnc3)nc3scc(-c4ccccc4)c23)C1 (stereo unspecified)	MPTP block 73, GRIN3A LBD mod 12 | MPTP counter inactive | MPTP abs DR 7 | MPTP cs DR inactive
CCOC(=O)c1oc2ccc(S(=O)(=O)n3nc(-c4ccc(Cl)cc4)cc3N)cc2c1C	none
Cc1ccc(Cl)cc1-c1cc(C(=O)NCc2cc(C(F)(F)F)cc(C(F)(F)F)c2)[nH]n1	MPTP block 96 (no result: CHOP inhibitor, CHOP UPR activ, UPR XBP1 act, GRIN3A LBD mod) | MPTP counter 83
COc1ccc(-c2nnn(CC(=O)N3CCN(c4ccc(F)cc4)CC3)n2)cc1	none
COC(=O)N1C(=O)[C@@](Cc2ccccc2)(c2ccccc2)N1C(=O)OC	none (no result: CHOP inhibitor)
Cc1csc2ncnc(N3CCN(S(=O)(=O)c4cccc(C(F)(F)F)c4)CC3)c12	MPTP block 97 (no result: CHOP inhibitor) | MPTP counter 93
O=C(NC(NC(=S)Nc1ccccc1)C(Cl)(Cl)Cl)c1cccc(Cl)c1 (stereo unspecified)	CHOP inhibitor 86, MPTP block 96, GRIN3A LBD mod 24 | MPTP counter 77
COCc1cccc(NC(=O)Cc2cccc3ccccc23)c1	none
Cc1cc(N2CCCCC2)nc(NCc2ccccc2)n1	MPTP block 55 | MPTP counter 88
Cc1cccc(OCC(=O)Nc2nnc(S(=O)(=O)N3CCCCCC3)s2)c1	none (no result: CHOP inhibitor)
COc1ccc(OC)c(N=c2oc3c(OC)cccc3cc2C(=O)NCc2ccco2)c1	none (no result: CHOP inhibitor)
COc1ccc(CCNC(=S)Nc2ccc(C(C)C)cc2)cc1	none
C=CCNc1ncnc2c1ncn2[C@H]1CN(Cc2ccccc2)C[C@@H](COC(C)=O)O1	none (no result: CHOP inhibitor, CHOP UPR activ, UPR XBP1 act, GRIN3A LBD mod)
O=C1CCC(CCC(=O)N2CCCC(C(=O)c3cccc(C(F)(F)F)c3)C2)=NN1 (stereo unspecified)	none
CCC(C(=O)O)n1nnc(-c2ccc(OCc3ccccc3)c(OC)c2)n1 (stereo unspecified)	none (no result: CHOP inhibitor, MPTP block, aDG glyco up, GRIN3A LBD mod)
COc1ccc(-c2cc(-c3ccccc3)nc3ncnn23)cc1	none
O=C(Nc1ccccc1)Nc1ccc(Br)cc1F	MPTP block 53, GRIN3A LBD mod 12 | MPTP counter 84
CCOC(=O)c1sc(NC(=O)CSc2n[nH]c(-c3ccccc3)n2)c(C#N)c1C	MPTP block 100, GRIN3A LBD mod 27 | MPTP counter 71
O=C(NCCCO)C(=O)NCc1ccccn1	none
Oc1ccccc1/C=N/NC(=S)NC1CC2CCC1C2 (stereo unspecified)	MPTP block 54 | MPTP counter 67
CSc1cccc(NC(=O)CCCOc2ccc(Cl)cc2C)c1	MPTP block 75 | MPTP counter 81
Cc1cc(OC(C)C(=O)NCC(O)c2ccccc2)c2c(C)cc(=O)oc2c1 (stereo unspecified)	none (no result: CHOP inhibitor)
CC(CNC(=O)COc1ccccc1)OC(=O)Nc1ccc(Cl)c(Cl)c1 (stereo unspecified)	MPTP block 89 | MPTP counter 88
O=C1OCCOC2CCCc3oc(C4=CCCCC4)c1c32 (stereo unspecified)	none (no result: CHOP inhibitor, CHOP UPR activ, UPR XBP1 act, GRIN3A LBD mod)
Cc1cccc(NC(=O)CSc2nc3ccccc3c3nc(CCc4c(C)n[nH]c4C)nn23)c1	none
CCc1c(C)c(C#N)c2[nH]c3ccccc3n2c1=S	MPTP block 90, GRIN3A LBD mod 11 | MPTP counter 81
COc1ccc(C(=O)COc2ccc(C(C)=O)cc2OC)cc1OC	none (no result: CHOP inhibitor, CHOP UPR activ, UPR XBP1 act)
O=C(Nc1cc(Cl)cc(Cl)c1)c1coc(=O)c(Br)c1	MPTP block 81 | MPTP counter 87
Cc1nc(SCc2nc3ccc(C(=O)c4ccccc4)cc3[nH]2)c2oc3ccccc3c2n1	none (no result: CHOP inhibitor)
CC1CC1C(=O)N1CCN(S(=O)(=O)c2cc(C(F)(F)F)cc(C(F)(F)F)c2)CC1 (stereo unspecified)	MPTP block 101 (no result: CHOP inhibitor) | MPTP counter 102
Cc1cccc(C)c1OCc1cc(C(=O)N2CCC[C@H]2C(N)=O)no1	none (no result: CHOP inhibitor)
COc1ccccc1NS(=O)(=O)c1cccc(NS(=O)(=O)c2cc(C(=O)O)ccc2Cl)c1	none (no result: CHOP inhibitor, CHOP UPR activ, UPR XBP1 act, GRIN3A LBD mod)
CCC1=NN(C(=O)c2ccc(Br)cc2)C(O)(c2ccccc2)C1 (stereo unspecified)	MPTP block 61 | MPTP counter 75
COc1ccc(C(=O)OCC(=O)c2ccc(F)cc2)cc1OC	none (no result: CHOP inhibitor)
O=C(O)CCC(=O)Nc1ccc(-c2nc3ccc(C(=O)c4ccccc4)cc3[nH]2)cc1	none (no result: CHOP inhibitor)
O=C(Nc1ccc([N+](=O)[O-])cc1)C1CC1(c1ccccc1)c1ccccc1 (stereo unspecified)	MPTP block 92 | MPTP counter 87
O=C(NC1(Cc2ccccc2)CCN(CCCc2ccccc2)C1=O)c1ccccc1 (stereo unspecified)	none (no result: CHOP inhibitor)
Cc1cc(C)c(O)c(-c2cc(C(=O)Nc3ccc(S(=O)(=O)N4CCOCC4)cc3)[nH]n2)c1	CHOP inhibitor 85, MPTP block 93, GRIN3A LBD mod 23 | MPTP counter 64
O=C(Cc1cccc2ccccc12)Nc1ccc(OC(F)F)c(Cl)c1	MPTP block 85.1, GRIN3A LBD mod 23.5 | MPTP counter 90.1
O=S(=O)(Nc1nc2ccccc2nc1Nc1cccc(S(=O)(=O)N2CCCCC2)c1)c1ccccc1	CHOP inhibitor 75, MPTP block 55, GRIN3A LBD mod 13 | MPTP counter 44
Fc1ccc(NC(=S)Nc2ccc(Cl)cc2)cc1	MPTP block 80 | MPTP counter 107
COc1cccc(/C=C2\SC(=S)N(CC3CCCO3)C2=O)c1 (stereo unspecified)	none
COCCN(C(=O)c1ccc(N2C(=O)c3ccccc3C2=O)cc1)c1c(N)n(CC(C)C)c(=O)[nH]c1=O	none (no result: CHOP inhibitor)
O=C(NCc1ccccc1F)Nc1ccc([N+](=O)[O-])cc1	MPTP block 94.5 | MPTP counter 89.1
O=C(Nc1ccc(Cl)cc1)Nc1nnc(SCc2ccccc2)s1	MPTP block 86 | MPTP counter 89
CCOC(=O)c1sc(NC(=O)c2cc(-c3ccccc3)nc3ccccc23)c(C#N)c1C	MPTP block 107, GRIN3A LBD mod 24 | MPTP counter 78
CCCCCCCC(=O)N/N=C/c1ccc([N+](=O)[O-])o1	none
O=C(Nc1ccccc1)Nc1nnc(CSCc2ccccc2Cl)s1	CHOP inhibitor 90, MPTP block 90, GRIN3A LBD mod 30 | MPTP counter 92
COc1ccc(CCNCC(O)COc2ccc(OC)cc2C(C)(C)C)cc1 (stereo unspecified)	MPTP block 80 (no result: CHOP inhibitor) | MPTP counter inactive | MPTP abs DR 6.2 | MPTP cs DR 41
COc1ccc(NC(=S)Nc2ccc3snnc3c2)cc1	MPTP block 73, GRIN3A LBD mod 28 | MPTP counter 79
Cc1ccc(Sc2ccc(S(=O)(=O)Nc3ccc(CC(=O)O)cc3)cc2)cc1C	none (no result: CHOP inhibitor)

Screens: PubChem, several laboratories
